Assay results from ChEMBL document CHEMBL5104202, “Structure-Uptake Relationship Studies of Oxazolidinones in Gram-Negative ESKAPE Pathogens” (J Med Chem, 2022).
≈ marks a conversion by molar mass, not a printed value.

What was measured:
[1] = test system: Acinetobacter baumannii; assay: Antibacterial activity against efflux pump lacking Acinetobacter baumannii assessed as inhibition of bacterial growth; format: functional, organism-based
[2] = test system: Acinetobacter baumannii; assay: Antibacterial activity against efflux pump lacking/recombinant OM pore producing Acinetobacter baumannii assessed as inhibition of bacterial growth; format: functional, organism-based
[3] = test system: Acinetobacter baumannii; assay: Antibacterial activity against recombinant OM pore producing Acinetobacter baumannii assessed as inhibition of bacterial growth; format: functional, organism-based
[4] = test system: Acinetobacter baumannii; assay: Antibacterial activity against wild type Acinetobacter baumannii assessed as inhibition of bacterial growth; format: functional, organism-based
[5] = test system: Escherichia coli; assay: Antibacterial activity against wild type Escherichia coli assessed as inhibition of bacterial growth; format: functional, organism-based
[6] = test system: Escherichia coli; assay: Antibacterial activity against recombinant OM pore producing Escherichia coli assessed as inhibition of bacterial growth; format: functional, organism-based
[7] = test system: Escherichia coli; assay: Antibacterial activity against efflux pump lacking Escherichia coli assessed as inhibition of bacterial growth; format: functional, organism-based
[8] = test system: Escherichia coli; assay: Antibacterial activity against efflux pump lacking/recombinant OM pore producing Escherichia coli assessed as inhibition of bacterial growth; format: functional, organism-based
[9] = test system: Pseudomonas aeruginosa; assay: Antibacterial activity against wild type Pseudomonas aeruginosa assessed as inhibition of bacterial growth; format: functional, organism-based
[10] = test system: Pseudomonas aeruginosa; assay: Antibacterial activity against recombinant OM pore producing Pseudomonas aeruginosa assessed as inhibition of bacterial growth; format: functional, organism-based
[11] = test system: Pseudomonas aeruginosa; assay: Antibacterial activity against efflux pump lacking Pseudomonas aeruginosa assessed as inhibition of bacterial growth; format: functional, organism-based
[12] = test system: Pseudomonas aeruginosa; assay: Antibacterial activity against efflux pump lacking/recombinant OM pore producing Pseudomonas aeruginosa assessed as inhibition of bacterial growth; format: functional, organism-based
[13] = test system: Acinetobacter baumannii; assay: Antibacterial activity against efflux pump lacking/recombinant OM pore producing Acinetobacter baumannii incubated for 24 hrs by twofold serial dilution method; format: functional
In short: (§1)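 MICs by twofold serial dilution in 96-well plates from 10 mM DMSO stocks. Cultures grown in the indicated media; for E. coli, A. baumannii and P. aeruginosa, inducers were 0.1% arabinose, 1% arabinose and 0.1 mM IPTG respectively.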

[14] = test system: Escherichia coli; assay: Antibacterial activity against efflux pump lacking/recombinant OM pore producing Escherichia coli incubated for 24 hrs by twofold serial dilution method; format: functional
In short: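 E. coli efflux-knockout/hyperporinated strain grown in M9 medium with 50 mM MOPS (pH 7.2) and 0.2% xylose. OM pore induced with 0.1% arabinose. Compounds come from 10 mM DMSO stocks and are twofold serially diluted in 96-well plates.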

[15] = test system: Pseudomonas aeruginosa; assay: Antibacterial activity against efflux pump lacking/recombinant OM pore producing Pseudomonas aeruginosa incubated for 24 hrs by twofold serial dilution method; format: functional; in short: as §1
[16] = test system: Escherichia coli; assay: Antibacterial activity against Escherichia coli SQ110 DTC G2032A incubated for 24 hrs by twofold serial dilution method; format: functional
In short: (§2)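 E. coli SQDTC (TolC-deficient, single rRNA operon) carrying LZD-resistant 23S rRNA substitutions. Compounds come from 10 mM DMSO stocks and are twofold serially diluted in 96-well plates.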

[17] = test system: Staphylococcus aureus; assay: Antibacterial activity against Staphylococcus aureus ATCC 25923 incubated for 24 hrs by twofold serial dilution method; format: functional; in short: as §1
[18] = test system: Escherichia coli; assay: Antibacterial activity against Escherichia coli SQ110 DTC incubated for 24 hrs by twofold serial dilution method; format: functional; in short: as §1
[19] = test system: Escherichia coli; assay: Antibacterial activity against Escherichia coli SQ110 incubated for 24 hrs by twofold serial dilution method; format: functional; in short: as §1
[20] = test system: Escherichia coli; assay: Antibacterial activity against Escherichia coli SQ110 DTC C2610A incubated for 24 hrs by twofold serial dilution method; format: functional; in short: as §2

Compound | IC50 [1] | IC50 [2] | IC50 [3] | IC50 [4] | IC50 [5] | IC50 [6] | IC50 [7] | IC50 [8] | IC50 [9] | IC50 [10] | IC50 [11] | IC50 [12] | MIC [13] | MIC [14] | MIC [15] | MIC [16] | MIC [17] | MIC [18] | MIC [19] | MIC [20]
O=C1O[C@@H](CO)CN1c1ccc(-c2ccc(CO)cc2)c(F)c1 | 4.4 µM | 4.6 µM | 5.7 µM | 45.3 µM | 67.9 µM | 17.6 µM | 3.9 µM | 3.7 µM | > 100 µM | > 100 µM | 5.3 µM | 5.5 µM | 12.5 µM | 25 µM | 6.25 µM | 50 µM (≈ 15.9 µg/mL) | 1.56 µM (≈ 0.495 µg/mL) | 12.5 µM (≈ 3.97 µg/mL) | > 100 µM | 25 µM (≈ 7.93 µg/mL)
O=C(O)c1ccc(-c2ccc(N3C[C@H](CO)OC3=O)cc2F)cc1 | 12.8 µM | 10.2 µM | 55.5 µM | > 100 µM | > 100 µM | > 100 µM | 54 µM | 2.6 µM | > 100 µM | > 100 µM | > 100 µM | 8.9 µM | 50 µM | 12.5 µM | > 100 µM | 50 µM (≈ 16.6 µg/mL) | 6.25 µM (≈ 2.07 µg/mL) | 25 µM (≈ 8.28 µg/mL) | > 100 µM | 25 µM (≈ 8.28 µg/mL)
C[n+]1cccc(-c2ccc(-c3ccc(N4C[C@H](CO)OC4=O)cc3F)cc2)c1 | 29.7 µM | 12.6 µM | 13.9 µM | > 100 µM | 98.4 µM | 7.8 µM | 1.2 µM | 2.1 µM | > 100 µM | 28.1 µM | 29.7 µM | 18.1 µM | 25 µM | 25 µM | 25 µM | 50 µM | 12.5 µM | 12.5 µM | > 100 µM | 25 µM
O=C1O[C@@H](CO)CN1c1ccc(-c2ccc(C(F)(F)F)cc2)c(F)c1 | 8 µM | 3.9 µM | 41.1 µM | > 100 µM | 88.8 µM | 35.3 µM | 4.1 µM | 2.9 µM | > 100 µM | > 100 µM | 8 µM | 1.4 µM | 6.25 µM | > 100 µM | > 100 µM | > 100 µM | 3.12 µM (≈ 1.11 µg/mL) | 25 µM (≈ 8.88 µg/mL) | 100 µM (≈ 35.5 µg/mL) | > 100 µM
Nc1ncc(-c2ccc(N3C[C@H](CO)OC3=O)cc2F)cn1 | 53 µM | 53 µM | > 100 µM | > 100 µM | > 100 µM | 2 µM | 5.9 µM | 1.5 µM | > 100 µM | > 100 µM | > 100 µM | 33 µM | 50 µM | > 100 µM | 12.5 µM | 100 µM (≈ 30.4 µg/mL) | 6.25 µM (≈ 1.9 µg/mL) | 25 µM (≈ 7.61 µg/mL) | > 100 µM | 50 µM (≈ 15.2 µg/mL)
C[n+]1ccc(-c2ccc(N3C[C@H](CO)OC3=O)cc2F)cc1 | 23.3 µM | 13.8 µM | 13.8 µM | 59.4 µM | 13.5 µM | 12.3 µM | 10 µM | 11 µM | > 100 µM | 59.7 µM | 48.8 µM | 9.4 µM | > 100 µM | > 100 µM | > 100 µM | > 100 µM | > 100 µM | 50 µM | 100 µM | 100 µM
C[n+]1ccccc1-c1ccc(N2C[C@H](CO)OC2=O)cc1F | > 100 µM | 33.3 µM | > 100 µM | > 100 µM | > 100 µM | > 100 µM | 72.3 µM | 60.4 µM | > 100 µM | > 100 µM | > 100 µM | 40.4 µM |  |  |  |  |  |  |  | 
COc1ccc(-c2ccc(N3C[C@H](CO)OC3=O)cc2F)cc1 | 0.7 µM | 0.6 µM | > 100 µM | > 100 µM | 23.3 µM | 3.4 µM | 0.2 µM | 0.3 µM | > 100 µM | > 100 µM | 0.7 µM | 1.2 µM |  |  |  |  |  |  |  | 
CC[n+]1ccc(-c2ccc(N3C[C@H](CO)OC3=O)cc2F)cc1 | > 100 µM | 38.5 µM | > 100 µM | > 100 µM | 43.8 µM | 36 µM | 13.7 µM | 15.9 µM | > 100 µM | > 100 µM | 57.4 µM | 42.3 µM |  |  |  |  |  |  |  | 
CCOC(=O)C1CCN(CC#Cc2ccc(N3C[C@H](CO)OC3=O)cc2F)CC1 | > 100 µM | > 100 µM | > 100 µM | > 100 µM | > 100 µM | > 100 µM | > 100 µM | > 100 µM | > 100 µM | > 100 µM | > 100 µM | > 100 µM |  |  |  |  |  |  |  | 
O=C(O)c1cncc(-c2ccc(N3C[C@H](CO)OC3=O)cc2F)c1 | > 100 µM | > 100 µM | > 100 µM | > 100 µM | > 100 µM | > 100 µM | > 100 µM | 42.2 µM | > 100 µM | > 100 µM | > 100 µM | > 100 µM |  |  |  |  |  |  |  | 
O=C1O[C@@H](CO)CN1c1ccc(-c2ccnc(N3CCCC3)c2)c(F)c1 | 72.4 µM | 72.4 µM | 71.9 µM | 71.9 µM | > 100 µM | 4 µM | 15.4 µM | 1.5 µM | > 100 µM | > 100 µM | > 100 µM | > 100 µM |  |  |  |  |  |  |  | 
C[n+]1ccccc1-c1ccc(-c2ccc(N3C[C@H](CO)OC3=O)cc2F)cc1 | 20.4 µM | 10.2 µM | 13.3 µM | > 100 µM | 72.6 µM | 13.2 µM | 3.1 µM | 4.4 µM | > 100 µM | 15.9 µM | 8.4 µM | 1.2 µM |  |  |  |  |  |  |  | 
O=C1O[C@@H](CO)CN1c1ccc(-c2cc(F)cc(F)c2)c(F)c1 | > 100 µM | > 100 µM | > 100 µM | > 100 µM | > 100 µM | > 100 µM | > 100 µM | > 100 µM | > 100 µM | > 100 µM | > 100 µM | > 100 µM |  |  |  |  |  |  |  | 
N[C@@H](Cc1cccc(-c2ccc(N3C[C@H](CO)OC3=O)cc2F)c1)C(=O)O | > 100 µM | > 100 µM | > 100 µM | > 100 µM | > 100 µM | > 100 µM | > 100 µM | > 100 µM | > 100 µM | > 100 µM | > 100 µM | > 100 µM |  |  |  |  |  |  |  | 
COC(=O)Cn1cc(C#Cc2ccc(N3C[C@H](CO)OC3=O)cc2F)cn1 | > 100 µM | 62 µM | > 100 µM | > 100 µM | > 100 µM | 52.3 µM | 88.7 µM | 36.6 µM | > 100 µM | > 100 µM | > 100 µM | > 100 µM |  |  |  |  |  |  |  | 
COCC#Cc1ccc(N2C[C@H](CO)OC2=O)cc1F | > 100 µM | > 100 µM | > 100 µM | > 100 µM | 74.9 µM | 36.3 µM | 80.3 µM | 44 µM | > 100 µM | > 100 µM | > 100 µM | > 100 µM |  |  |  |  |  |  |  | 
CSCC#Cc1ccc(N2C[C@H](CO)OC2=O)cc1F | > 100 µM | > 100 µM | > 100 µM | > 100 µM | 94.9 µM | 35.1 µM | 65.9 µM | 47.8 µM | > 100 µM | > 100 µM | > 100 µM | > 100 µM |  |  |  |  |  |  |  | 
CC(C)[n+]1ccc(-c2ccc(N3C[C@H](CO)OC3=O)cc2F)cc1 | 34.5 µM | 22.3 µM | 22 µM | 89.5 µM | 81.6 µM | 42.8 µM | 16.9 µM | 16.6 µM | > 100 µM | > 100 µM | 35.1 µM | 36.6 µM |  |  |  |  |  |  |  | 
O=C1O[C@@H](CO)CN1c1ccc(-c2ccccc2OC(F)(F)F)c(F)c1 | 33.2 µM | 24.8 µM | 59.1 µM | > 100 µM | 42.6 µM | 46.3 µM | 9.3 µM | 21.9 µM | > 100 µM | > 100 µM | 75.6 µM | 29.9 µM |  |  |  |  |  |  |  | 
